Experimental data taken from ChEMBL document CHEMBL1156720, “Synthesis and antimicrobial activity of dermaseptin S1 analogues” (Bioorg Med Chem, 2008).
In brackets after ≈: the same amount, converted by molar mass. Square brackets hold non-standard residues; d marks the D form. Peptide text beside a SMILES is read from it. 1Nal = N[C@@H](Cc1cccc2ccccc12)C(=O)O; 2Nal = N[C@@H](Cc1ccc2ccccc2c1)C(=O)O; hPhe = N[C@@H](CCc1ccccc1)C(=O)O

Legend:
Staphylococcus aureus [1] = test: Antibacterial activity against Staphylococcus aureus Cowan 1 NCTC 8530 after 24 hrs by microdilution serial twofold assay; assay type: functional; settings: Cowan 1, 24 h
How it was run: (§1)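 Bacteria grown in static culture at 37 °C in Mueller Hinton broth and diluted to 5 × 10⁵ CFU/mL. Peptides were tested by twofold serial microdilution starting from 100 μg/mL, with peptide-free control wells. The MIC was the lowest concentration with no rise in turbidity after overnight incubation at 37 °C. Values are means of at least two independent experiments run in duplicate.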

Staphylococcus aureus [2] = test: Antibacterial activity against Staphylococcus aureus Cowan 1 NCTC 8530 after 3 hrs by microdilution serial twofold assay; assay type: functional; settings: Cowan 1, 3 h, read-out: LD50 (the source's name)
How it was run: (§2)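 Mueller Hinton Broth static cultures grown at 37 °C and diluted to 5 × 10⁵ CFU/mL. Peptides were tested by twofold serial microdilution starting from 100 μg/mL in a final volume of 200 μL, with peptide-free controls. After 3 h incubation, cultures were serially 10-fold diluted in PBS and plated on Mueller Hinton Agar. Counts were taken after 24 h at 37 °C. Value is the dose giving 50% bacterial lethality.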

Staphylococcus aureus [3] = test: Antibacterial activity against Staphylococcus aureus ATCC 6538P after 24 hrs by microdilution serial twofold assay; assay type: functional
Bacillus subtilis = test: Antibacterial activity against Bacillus subtilis ATCC 9466 after 24 hrs by microdilution serial twofold assay; assay type: functional; settings: ATCC 9466, 24 h
Pseudomonas aeruginosa [4] = test: Antibacterial activity against Pseudomonas aeruginosa ATCC 15442 after 24 hrs by microdilution serial twofold assay; assay type: functional; settings: ATCC 15442, 24 h
Escherichia coli [5] = test: Antibacterial activity against Escherichia coli HB101 after 24 hrs by microdilution serial twofold assay; assay type: functional; settings: HB101, 24 h; how it was run: as §1
Escherichia coli [6] = test: Antibacterial activity against Escherichia coli HB101 after 3 hrs by microdilution serial twofold assay; assay type: functional; settings: HB101, 3 h, read-out: LD50 (the source's name); how it was run: as §2
[7] = test system: Stenotrophomonas maltophilia; test: Antibacterial activity against Stenotrophomonas maltophilia FC after 24 hrs by microdilution serial twofold assay; assay type: functional; how it was run: as §1
Candida albicans = test: Antifungal activity against wild type Candida albicans by broth microdilution method; assay type: functional
How it was run: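 Wild-strain yeast was tested in triplicate by broth microdilution following NCCLS recommendations. The MIC was the lowest peptide concentration with no increase in turbidity after overnight incubation at 37 °C.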

[8] = Toxicity assessed as hemolytic activity in human red blood cells after 30 mins; assay type: cell-based, Erythrocyte; settings: read-out: HD50
How it was run: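 Serially diluted peptides were incubated with 10⁸ washed human RBC (100 µL) for 30 min at 37 °C with agitation. After centrifugation at 900g for 10 min, haemoglobin in the supernatant was read at 550 nm. Distilled water gave maximal lysis. HC₅₀ is the mean from at least two independent experiments run in triplicate.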

Staphylococcus aureus [9] = test: Antibacterial activity against multi drug-resistant Staphylococcus aureus after 24 hrs by microdilution serial twofold assay; assay type: functional
How it was run: (§3)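 Mueller Hinton Broth cultures grown statically at 37 °C and diluted to 5 × 10⁵ CFU/mL. Twofold serial microdilution from 100 μg/mL peptide, final volume 200 μL, with peptide-free controls. MIC is the lowest concentration with no turbidity increase after overnight incubation at 37 °C. Means come from at least two independent experiments run in duplicate.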

Pseudomonas aeruginosa [10] = test: Antibacterial activity against multi drug-resistant Pseudomonas aeruginosa after 24 hrs by microdilution serial twofold assay; assay type: functional; how it was run: as §3
Burkholderia cepacia = test: Antibacterial activity against Burkholderia cepacia 6/06 after 24 hrs by microdilution serial twofold assay; assay type: functional; how it was run: as §1

| Compound | MIC (Staphylococcus aureus [1]) | LC50 (Staphylococcus aureus [2]) | MIC (Staphylococcus aureus [3]) | MIC (Bacillus subtilis) | MIC (Pseudomonas aeruginosa [4]) | MIC (Escherichia coli [5]) | LC50 (Escherichia coli [6]) | MIC [7] | MIC (Candida albicans) | HC50 at 0.5 h [8] | MIC (Staphylococcus aureus [9]) | MIC (Pseudomonas aeruginosa [10]) | MIC (Burkholderia cepacia) |
| --- | --- | --- | --- | --- | --- | --- | --- | --- | --- | --- | --- | --- | --- |
| CSCC[C@H](NC(=O)[C@@H](NC(=O)CNC(=O)[C@H](CC(C)C)NC(=O)[C@H](CCCCN)NC(=O)[C@H](CCCCN)NC(=O)[C@H](CC(C)C)NC(=O)[C@H](CCSC)NC(=O)[C@@H](NC(=O)[C@H](CCCCN)NC(=O)[C@H](Cc1cccc2ccccc12)NC(=O)[C@H](CC(C)C)NC(=O)[C@H](C)N)[C@@H](C)O)[C@@H](C)O)C(=O)N[C@@H](C)C(=O)N[C@@H](CC(C)C)C(N)=O (H-AL[1Nal]KTMLKKLGTMAL-NH2) | 11.5 µM (≈ 19.7 µg/mL) | 2400 nM | 2.8 µM (≈ 4.8 µg/mL) | 11.2 µM (≈ 19.2 µg/mL) | 5.6 µM (≈ 9.61 µg/mL) | 2.8 µM (≈ 4.8 µg/mL) | 900 nM | 22.5 µM (≈ 38.6 µg/mL) | 11.2 µM (≈ 19.2 µg/mL) | 75 µM | 22.5 µM (≈ 38.6 µg/mL) | 11.2 µM (≈ 19.2 µg/mL) | 25 µM (≈ 42.9 µg/mL) |
| CSCC[C@H](NC(=O)[C@@H](NC(=O)CNC(=O)[C@H](CC(C)C)NC(=O)[C@H](CCCCN)NC(=O)[C@H](CCCCN)NC(=O)[C@H](CC(C)C)NC(=O)[C@H](CCSC)NC(=O)[C@@H](NC(=O)[C@H](CCCCN)NC(=O)[C@H](Cc1ccc2ccccc2c1)NC(=O)[C@H](CC(C)C)NC(=O)[C@H](C)N)[C@@H](C)O)[C@@H](C)O)C(=O)N[C@@H](C)C(=O)N[C@@H](CC(C)C)C(N)=O (H-AL[2Nal]KTMLKKLGTMAL-NH2) | 11.5 µM (≈ 19.7 µg/mL) | 2500 nM | 2.8 µM (≈ 4.8 µg/mL) | 5.6 µM (≈ 9.61 µg/mL) | 5.6 µM (≈ 9.61 µg/mL) | 2.8 µM (≈ 4.8 µg/mL) | 900 nM | 25 µM (≈ 42.9 µg/mL) | 11.2 µM (≈ 19.2 µg/mL) | > 100 µM | > 25 µM | 11.2 µM (≈ 19.2 µg/mL) | 25 µM (≈ 42.9 µg/mL) |
| CSCC[C@H](NC(=O)[C@@H](NC(=O)CNC(=O)[C@H](CC(C)C)NC(=O)[C@H](CCCCN)NC(=O)[C@H](CCCCN)NC(=O)[C@H](CC(C)C)NC(=O)[C@H](CCSC)NC(=O)[C@@H](NC(=O)[C@H](CCCCN)NC(=O)[C@H](CCc1ccccc1)NC(=O)[C@H](CC(C)C)NC(=O)[C@H](C)N)[C@@H](C)O)[C@@H](C)O)C(=O)N[C@@H](C)C(=O)N[C@@H](CC(C)C)C(N)=O (H-AL[hPhe]KTMLKKLGTMAL-NH2) | 46.8 µM (≈ 78.6 µg/mL) | 9300 nM | 5.8 µM (≈ 9.74 µg/mL) | 23 µM (≈ 38.6 µg/mL) | > 46 µM | 11.7 µM (≈ 19.6 µg/mL) | 3000 nM | 23 µM (≈ 38.6 µg/mL) | 5.8 µM (≈ 9.74 µg/mL) | > 100 µM | > 46 µM | 46 µM (≈ 77.2 µg/mL) | 23 µM (≈ 38.6 µg/mL) |
| CSCC[C@H](NC(=O)[C@@H](NC(=O)CNC(=O)[C@H](CC(C)C)NC(=O)[C@H](CCCCN)NC(=O)[C@H](CCCCN)NC(=O)[C@H](CC(C)C)NC(=O)[C@H](CCSC)NC(=O)[C@@H](NC(=O)[C@H](CCCCN)NC(=O)[C@H](Cc1cccc2ccccc12)NC(=O)[C@H](CC(C)C)NC(=O)[C@H](C)NC(=O)[C@@H](N)CCCCN)[C@@H](C)O)[C@@H](C)O)C(=O)N[C@@H](C)C(=O)N[C@@H](CC(C)C)C(N)=O (H-KAL[1Nal]KTMLKKLGTMAL-NH2) | 5.1 µM (≈ 9.4 µg/mL) | 800 nM | 1.3 µM (≈ 2.4 µg/mL) | 5.2 µM (≈ 9.59 µg/mL) | 2.6 µM (≈ 4.79 µg/mL) | 1.2 µM (≈ 2.21 µg/mL) | < 800 nM | 21 µM (≈ 38.7 µg/mL) | 10.5 µM (≈ 19.4 µg/mL) | 80 µM | 21 µM (≈ 38.7 µg/mL) | 10.5 µM (≈ 19.4 µg/mL) | 42 µM (≈ 77.4 µg/mL) |
| H-ALFKTMLKKLGTMAL-NH2 | > 47.1 µM | 16700 nM | 23 µM | 23 µM | > 46 µM | 23.5 µM | 4500 nM | > 46 µM | 5.8 µM | > 100 µM | > 46 µM | > 46 µM | > 46 µM |
| H-ALHKTMLKKLGTMAL-NH2 | > 44.9 µM | > 44900 nM | > 45 µM | > 45 µM | > 45 µM | > 44.9 µM | > 44900 nM | > 45 µM | > 45 µM | > 100 µM | > 45 µM | > 45 µM | > 45 µM |
| H-ALLKTMLKKLGTMAL-NH2 | > 47.9 µM | 12000 nM | 24 µM | 24 µM | > 48 µM | 23.9 µM | 6000 nM | > 48 µM | 12 µM | > 100 µM | > 48 µM | > 48 µM | > 48 µM |
